Measured values reported in ChEMBL document CHEMBL1149849, “Capnellenes from the Formosan soft coral Capnella imbricata” (2008).
Active and inactive are the calls of the source. The calls are words filed in the database; no cut-off is given here.

Tests used:
RAW264.7 [1] = assay: Antiinflammatory activity against LPS-stimulated mouse RAW264.7 cells assessed as reduction of iNOS level at 10 uM after 16 hrs by DC protein assay; format: functional
In short: (§1)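 RAW264.7 cells activated with E. coli LPS (0.01 µg/mL) for 16 h with or without test compound. Cells washed in ice-cold PBS, lysed, and centrifuged at 20000g, 30 min, 4 °C. Supernatant protein measured by DC assay (Lowry-modified); equal protein loaded for SDS-PAGE, transferred to PVDF, blocked, and probed 180 min with anti-iNOS or anti-COX-2 (1:1000). Levels reported relative to LPS-only control.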

RAW264.7 [2] = assay: Antiinflammatory activity against LPS-stimulated mouse RAW264.7 cells assessed as reduction of COX2 level at 10 uM after 16 hrs by DC protein assay; format: functional; in short: as §1

C=C1[C@@H](O)C[C@H]2C[C@]3(CO)CCC(C)(C)[C@@H]3[C@@]12O
Activity (RAW264.7 [1]): inactive | Activity (RAW264.7 [2]): inactive

C=C1[C@@H](OC(C)=O)C[C@H]2C[C@]3(C)CCC(C)(C)[C@@H]3[C@@]12OC(C)=O
Activity (RAW264.7 [1]): inactive | Activity (RAW264.7 [2]): inactive

C=C1[C@H]2[C@@H](C[C@@H]1OC(C)=O)C[C@]1(C)CCC(C)(C)[C@H]21
Activity (RAW264.7 [1]): inactive | Activity (RAW264.7 [2]): inactive

C=C1C(=O)C[C@H]2C[C@]3(C)CCC(C)(C)[C@@H]3[C@@]12O
Activity (RAW264.7 [1]): 34.8 | Activity (RAW264.7 [2]): inactive

CC1(C)CC[C@@]2(C)C[C@@H]3CC(=O)C(CO)=C3[C@@H]12
Activity (RAW264.7 [1]): inactive | Activity (RAW264.7 [2]): inactive

C=C1[C@H]2[C@@H](C[C@@H]1O)C[C@]1(C)CCC(C)(C)[C@H]21
Activity (RAW264.7 [1]): inactive | Activity (RAW264.7 [2]): inactive

C=C1[C@H]2[C@@H](C[C@@H]1O)C[C@]1(C)CC[C@](C)(CO)[C@H]21
Activity (RAW264.7 [1]): inactive | Activity (RAW264.7 [2]): inactive

C=C1[C@@H](O)C[C@H]2C[C@]3(C)CCC(C)(C)[C@@H]3[C@@]12O
Activity (RAW264.7 [1]): 1.2 | Activity (RAW264.7 [2]): 24.8

C=C1[C@@H](OC(C)=O)C[C@H]2C[C@]3(C)CCC(C)(C)[C@@H]3[C@@]12O
Activity (RAW264.7 [1]): 54.4 | Activity (RAW264.7 [2]): 62.9
